Here are results for 11 molecules from publication PMC4059944 (Nature, 2014).

B1: Ctf4 N-terminal deletion (Ctf4CTD, aa 461-927) (domain or fragment)
chain: THSFPISLANTGKFRYMPFSPAGTPFGFTDRRYLTMNEVGYVSTVKNSEQYSITVSFFDVGRFREYHFEDLFGYDLCFLNEKGTLFGQSKTGQIQYRPHDSIHSNWTKIIPLQAGERITSVAATPVRVIVGTSLGYFRSFNQFGVPFAVEKTSPIVALTAQNYRVFSVHYSQFHGLSYSLSELGTSSKRYYKRECPLPMSLPNINSDMKKDANLDYYNFNPMGIKSLFFSSYGDPCIFGSDNTLLLLSKWRSPEESKWLPILDSNMEIWKMSGGKETTDIHVWPLALAYDTLNCILVKGKHIWPEFPLPLPSEMEIRMPVFVKSKLLEENKAILNKKNEIGADTEAEEGEEDKEIQIPVSMAAEEEYLRSKVLSELLTDTLENDGEMYGNENEVLAALNGAYDKALLRLFASACSDQNVEKALSLAHELKQDRALTAAVKISERAELPSLVKKINNIREARYEQQLK

Data set [1] has as its system Ctf4CTD. Kind of data set: X-ray crystallography of Ctf4CTD crystals soaked with peptide. The data set is classed as binding, yeast (S. cerevisiae). To be noted: soaked 24 hours at 19 °C.
The subject of data set [2] is Ctf4CTD. The experiment in a line: Fluorescence polarization. Format: binding, yeast (S. cerevisiae). As to conditions: fluorescence anisotropy, 25°C, 20 mM HEPES pH 7.2, 140 mM KCl, 5% (w/v) glycerol; 40 nM (Sld5) or 50 nM (Pol1) fluorescein-labeled peptide; mean of three independent experiments. Background: Polarisation of emitted light reports the rotation of a fluorescent probe.

In data set [3] the target is T1, Ctf4CTD (yeast Ctf4 amino acids 471 to 927) (S. cerevisiae, UniProt Q01454 471-927).
T1 sequence: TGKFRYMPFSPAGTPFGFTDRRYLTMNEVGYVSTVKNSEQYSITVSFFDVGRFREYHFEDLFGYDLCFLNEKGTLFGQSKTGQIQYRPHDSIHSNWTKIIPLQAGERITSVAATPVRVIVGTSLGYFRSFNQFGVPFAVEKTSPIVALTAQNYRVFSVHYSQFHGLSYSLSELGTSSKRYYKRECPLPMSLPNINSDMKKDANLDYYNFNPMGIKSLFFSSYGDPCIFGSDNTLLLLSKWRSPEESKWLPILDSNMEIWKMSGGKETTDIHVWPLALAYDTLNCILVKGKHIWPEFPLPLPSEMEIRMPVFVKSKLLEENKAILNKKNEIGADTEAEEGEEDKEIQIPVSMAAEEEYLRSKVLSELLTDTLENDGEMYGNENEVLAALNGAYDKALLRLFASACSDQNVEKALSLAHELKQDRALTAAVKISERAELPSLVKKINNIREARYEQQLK
Kind of data set: pull-down.

Data set [4] concerns the molecule itself. Kind of data set: negative-stain single-particle electron microscopy.
The target of data set [5] is T2, GINSPsf1ΔC (Strep III-tagged, for electron microscopy) (S. cerevisiae, UniProt Q12146 1-194; Q12488 1-164; P40359 1-213; Q03406 1-294).
T2 sequence 1: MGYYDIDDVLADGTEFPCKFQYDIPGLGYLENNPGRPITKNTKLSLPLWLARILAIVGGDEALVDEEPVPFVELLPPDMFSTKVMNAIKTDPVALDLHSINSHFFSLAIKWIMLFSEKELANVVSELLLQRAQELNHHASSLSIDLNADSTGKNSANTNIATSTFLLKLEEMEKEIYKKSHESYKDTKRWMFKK
T2 sequence 2: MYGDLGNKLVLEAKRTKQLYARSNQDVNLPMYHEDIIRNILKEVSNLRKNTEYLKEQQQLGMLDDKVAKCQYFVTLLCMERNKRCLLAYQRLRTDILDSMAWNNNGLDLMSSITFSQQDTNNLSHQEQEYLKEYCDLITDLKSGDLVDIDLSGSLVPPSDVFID
T2 sequence 3: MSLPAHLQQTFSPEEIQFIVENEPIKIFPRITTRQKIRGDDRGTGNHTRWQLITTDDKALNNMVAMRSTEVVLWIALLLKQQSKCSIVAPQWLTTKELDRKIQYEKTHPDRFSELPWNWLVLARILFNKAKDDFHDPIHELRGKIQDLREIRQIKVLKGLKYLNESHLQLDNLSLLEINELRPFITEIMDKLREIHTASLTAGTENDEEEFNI
T2 sequence 4: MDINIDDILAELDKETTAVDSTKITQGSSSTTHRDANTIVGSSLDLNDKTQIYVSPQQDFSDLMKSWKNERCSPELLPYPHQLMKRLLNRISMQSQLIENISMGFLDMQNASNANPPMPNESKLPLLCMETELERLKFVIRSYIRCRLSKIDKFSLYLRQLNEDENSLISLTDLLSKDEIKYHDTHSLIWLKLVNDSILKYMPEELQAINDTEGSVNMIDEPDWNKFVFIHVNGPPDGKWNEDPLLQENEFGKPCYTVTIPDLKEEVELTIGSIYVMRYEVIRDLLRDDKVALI
Kind of data set: negative-stain single-particle electron microscopy.

Data set [6] has as its system Ctf4CTD trimer. Kind of data set: Single-particle electron microscopy of Ctf4CTD complexes. The data set is classed as binding, yeast (S. cerevisiae).
The target of data set [7] is B1. Kind of data set: negative-stain single-particle electron microscopy.
Data set [8] in a line: Multi-angle laser scattering. Format: physicochemical, yeast (S. cerevisiae). As to conditions: size exclusion chromatography - MALS. The gist of the method: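 Recombinant His-tagged full-length yeast Ctf4, expressed in E. coli BL21(DE3)-CodonPlus (1 mM IPTG, 37°C, 2 h), purified by Ni-NTA, Mono Q ion exchange and Superdex 200 gel filtration. About 100 μg loaded onto an HPLC size-exclusion column equilibrated in 150 mM NaCl, 20 mM Tris pH 8.0, 1 mM DTT. Eluate read by 8-angle light scattering and refractive index detectors.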

For data set [9], the system named is CMG helicase. As to conditions: yeast cells; cited from earlier work.
Data set [10] addresses T1, Ctf4CTD (yeast Ctf4 amino acids 471 to …). The experiment in a line: native MS.

“And” between values parts separate entries of the source, which are not always exact repeats. Equal values may be shown once.

Take 137-IDNFDDILGEFES-149 [Pol1 peptide]: the “occupancy of binding sites in Ctf4CTD trimer crystal” value in [1] (open crystal form) was “occupies each of the two binding sites available in this crystal form”. Further, the “conformational change in helical domain of Ctf4CTD on binding” value in data set [1] is given as “does not induce an appreciable conformational change in the helical domain of Ctf4CTD”.

Regarding MDINIDDILAELDKETTAV [Sld5], the “mode of interaction with Ctf4” value in [1] (compared with Ctf4-binding motif of Pol1) is listed as “near-identical mode of interaction”.

On to “1- MDINIDDILAELDKETTAV -19 [Ctf4-binding sequence of Sld5]”, for which, in [2], the “tighter association with Ctf4 compared to Pol1 (fold)” value is ~ 5 fold.

Consider MDINIDDILAEADKETTAVD (domain or fragment) [GST-Sld5 (1-20) L12A], for which the binding result in data set [3] is listed as “binds”.

For orientation: stoichiometry N means a count of units in the complex or per binding partner. For B1, the “stoichiometry N” value in data set [4] stood at 3. The binding result in data set [5] was “binds”.

On to MDINIDAILAELDKETTAVD (domain or fragment) [GST-Sld5 (1-20) D7A], for which the binding result in data set [3] is “binds”.

B2: Pol1NTD (Pol1-NTD-ProteinA: N-terminal region of Pol1, residues 1 to 351, fused to Protein A) (domain or fragment)
chain: MSSKSEKLEKLRKLQAARNGTSIDDYEGDESDGDRIYDEIDEKEYRARKRQELLHDDFVVDDDGVGYVDRGVEEDWREVDNSSSDEDTGNLASKDSKRKKNIKREKDHQITDMLRTQHSKSTLLAHAKKSQKKSIPIDNFDDILGEFESGEVEKPNILLPSKLRENLNSSPTSEFKSSIKRVNGNDESSHDAGISKKVKIDPDSSTDKYLEIESSPLKLQSRKLRYANDVQDLLDDVENSPVVATKRQNVLQDTLLANPPSAQSLADEEDDEDSDEDIILKRRTMRSVTTTRRVNIDSRSNPSTSPFVTAPGTPIGIKGLTPSKSLQSNTDVATLAVNVKKEDVVDPETDT
B2: the “Ctf4CTD - GINS - Pol1NTD complexes observed” value in data set [6] (reconstituted hetero-assemblies, Pol1 residues 1 to 351 fused to Protein A) is reported as “varied stoichiometries, with partial or full occupancy of the Ctf4 trimer”. Also, the “Ctf4CTD - Pol1NTD complex observed” value in [6] (reference-free class averages, box size 448 Å) is on record as “ring-shaped core linked to one mobile globular density”. For the same molecule, the binding result in [7] is given as “binds”.

B3: Ctf4: full-length yeast Ctf4 protein (protein)
chain: MVSVIDKLVFDFGGKTLVSLAPDNNTLCVANKNGLTKILKTNNPEEEPETLDSSKLVSSIKCYSNSHFLMTTMQGDALRYNIDSSQEELLARFALPLRDCCVIHSGKMAVFGGDDLELILLELDDETHKKHAIKIDEQVSQISYNSQMNILAVSMINGKVQIFSLTSTIPNKVHELNDYIVANSYDDTHRDKILSNMMDDIDKDNDNDLSETADPDENNVADPEFCAANRICTRVAWHPKGLHFALPCADDTVKIFSIKGYSLQKTLSTNLSSTKAHFIDLQFDPLRGTYIAAVDLNNKLTVWNWETSEIHYTREFKRKITNIAWKIQADSKTLDLVLGTWSGSIAIVQNLAESVVSNIPDQSVAESSTKHGLFVDSESDLENLEGNDDINKSDKLFSDITQEANAEDVFTQTHDGPSGLSEKRKYNFEDEEDFIDDDDGAGYISGKKPHNEHSYSRVHKTHSFPISLANTGKFRYMPFSPAGTPFGFTDRRYLTMNEVGYVSTVKNSEQYSITVSFFDVGRFREYHFEDLFGYDLCFLNEKGTLFGQSKTGQIQYRPHDSIHSNWTKIIPLQAGERITSVAATPVRVIVGTSLGYFRSFNQFGVPFAVEKTSPIVALTAQNYRVFSVHYSQFHGLSYSLSELGTSSKRYYKRECPLPMSLPNINSDMKKDANLDYYNFNPMGIKSLFFSSYGDPCIFGSDNTLLLLSKWRSPEESKWLPILDSNMEIWKMSGGKETTDIHVWPLALAYDTLNCILVKGKHIWPEFPLPLPSEMEIRMPVFVKSKLLEENKAILNKKNEIGADTEAEEGEEDKEIQIPVSMAAEEEYLRSKVLSELLTDTLENDGEMYGNENEVLAALNGAYDKALLRLFASACSDQNVEKALSLAHELKQDRALTAAVKISERAELPSLVKKINNIREARYEQQLK
B3: the entries for the “oligomeric state in solution (MALS)” value in data set [8] and in data set [8] (listed as full-length Ctf4) were “stable homotrimers in solution” and “stable trimer in solution”, respectively. The “salt concentration resisted by association of Ctf4 with CMG” value in [9] was no less than 700 mM.

Consider IDNFDDILGEFES [Pol1 peptide 137-IDNFDDILGEFES-149], for which the “stoichiometry N” value in data set [10] is 1 peptides per Ctf4CTD trimer and 2 peptides per Ctf4CTD trimer and 3 peptides per Ctf4CTD trimer.

For the molecule MDINIDDILAELDKETTAVD (domain or fragment) [GST-Sld5 (residues 1 to 20)], in data set [3], the binding result is given as “binds”.

Consider MDINIDDILAELDKETTAV [Sld5 peptide 1-MDINIDDILAELDKETTAV-19], for which the “stoichiometry N” value in [10] was 1 peptides per Ctf4CTD trimer and 2 peptides per Ctf4CTD trimer and 3 peptides per Ctf4CTD trimer.
